Assay outcomes from PubChem BioAssay.
In the library only some 9.6% were active in any assay of this set; here they are far more common.
HCT116 PTEN-null: growth suppression of PTEN-null HCT116, primary screen, cell-based, CellTiter-Glo; HCT116 PTEN-null viability, 60 h; stronger effect = lower value; viability, % at 10 µM; hit rate 1.2% among 140,000; AID 827, 2007;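 active = viability at or below a set limit, 4 SD under the median of all tested compounds, cut at about 3.7% in these data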;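 note: PTEN knockout HCT116 line with beta catenin targeted HCT116 as companion control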
HCT116 bCat-KO: primary screen for growth suppressors in beta-catenin knockout HCT116 cells (colon tumor, human); HCT116 beta-catenin knockout viability, CellTiter-Glo, 60 h; stronger effect = lower value; viability, % at 10 µM; hit rate 1.5% among 140,000;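 active = viability at or under a set limit, the compound median less 4 SD, cut at about 6% in these data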;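 note: 0% = Hyamine 1622 control at 20 µM and 100% = untreated cell control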
TNAP inh hi DEA: human TNAP enzyme inhibitors, primary screen, biochemical, luminescent, high phosphate acceptor level, uHTS | purified TNAP, CDP-star luminescence, 1 M DEA | AID 1135, 2008 | Alkaline phosphatase, tissue-nonspecific isozyme (Homo sapiens), P05186 | inhibition, % at 20 µM | hit rate 0.03% among 200,000;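 active = over 50% inhibition of tissue-nonspecific alkaline phosphatase at 20 µM in the single-dose screen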;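 note: plate controls were DMSO wells for no effect and EDTA-quenched wells as full inhibition for full effect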
Target sequence (P05186 whole entry, looked up): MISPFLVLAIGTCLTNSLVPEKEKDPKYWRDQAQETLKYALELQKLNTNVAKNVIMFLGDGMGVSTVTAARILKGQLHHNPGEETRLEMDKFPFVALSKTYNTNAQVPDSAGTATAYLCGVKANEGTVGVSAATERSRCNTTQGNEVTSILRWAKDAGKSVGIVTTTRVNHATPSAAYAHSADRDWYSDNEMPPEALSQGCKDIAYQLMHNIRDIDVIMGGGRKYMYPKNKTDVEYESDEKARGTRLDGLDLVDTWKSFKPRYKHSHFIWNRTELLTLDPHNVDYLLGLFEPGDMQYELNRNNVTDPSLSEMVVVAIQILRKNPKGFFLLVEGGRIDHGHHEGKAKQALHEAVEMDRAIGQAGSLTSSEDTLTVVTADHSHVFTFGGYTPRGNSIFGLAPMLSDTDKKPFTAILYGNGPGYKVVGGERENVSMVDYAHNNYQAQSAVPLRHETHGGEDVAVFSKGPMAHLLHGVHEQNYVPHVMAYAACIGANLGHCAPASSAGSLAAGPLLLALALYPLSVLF
TNAP inh noacc: human TNAP enzyme inhibitors, primary screen, biochemical, luminescent, no phosphate acceptor, uHTS; Alkaline phosphatase, tissue-nonspecific isozyme (Homo sapiens), P05186; purified TNAP, CDP-star luminescence, 30 min; inhibition, % at 20 µM; hit rate 0.26% among 200,000; AID 1012, 2008;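 active = tissue-nonspecific alkaline phosphatase inhibition above about 50% at 20 µM in the single-dose screen, limit read from the data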;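 note: 0% = DMSO negative control and 100% = EDTA positive control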
L major viab: Leishmania major promastigote growth inhibition, primary screen; inhibition, % at 10 µM; hit rate 9% among 200,000; AID 1063, 2008; Leishmania major promastigotes, resazurin fluorescence viability; in the data active = inhibition above about 50%;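 note: promastigotes grown with compound for 44 hours at 28 °C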
TNAP act hi DEA: TNAP activators at high phosphate acceptor level, primary screen, biochemical, luminescence, uHTS; purified TNAP, CDP-star luminescence, 1 M DEA, 30 min; stronger effect = higher value; 0 = EDTA background, 1 = DMSO-only activity; activation factor at 20 µM; 200,000 tested, under 10 active; AID 1136, 2008;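 active = activation factor at least 2 at 20 µM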
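system = human TNAP | amount = enzyme diluted 1/800 final | reagent = 100 µM CDP-star substrate | signal = luminescent substrate turnover signal | dosing = one dose, 20 µM | benchmarks = EDTA negative control, DMSO positive control | measure = activation factor | timing = 30 min reaction, room temperature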
Numbers without * were called inactive; nt = no result shown.

SMILES	HCT116 PTEN-null	HCT116 bCat-KO	TNAP inh hi DEA	TNAP inh noacc	L major viab	TNAP act hi DEA
Cc1cccc(C(=O)N2CCN(Cc3ccc4c(c3)OCO4)CC2)c1	92.7	88.7	-8.4	-14.9	40.2	1.1
Clc1ccc(Cl)c(OCCCCNCc2ccccc2)c1	62.7	60.5	-3.3	-16.8	98.0*	1
CC1CN(CCOc2ccc(Cl)cc2Cl)CC(C)O1 (centres undefined)	79.6	77.9	-1.9	-5.0	40.0	1
CC1=C(C)/C(=N\OS(=O)(=O)c2ccccc2)C=CC1=O	16.9	34.2	3.6	-10.0	100.5*	1
Cc1ccsc1C(=O)N(c1nc2ccccc2s1)c1c(C)cccc1C	67.3	52.7	-5.1	-0.2	100.3*	1.1
CCOC(=O)N/N=C(C)/C=C/c1ccco1	102.7	96.5	-2.6	-4.4	84.2*	1
COc1ccc2c(c1)Cc1sc(NC(=O)c3ccccc3)nc1-2	83.9	86.0	-1.0	-5.3	9.3	1
COc1ccc(OC(=O)CCc2c[nH]c3ccccc23)cc1	nt	nt	0.3	-6.0	2.7	1
O=C(N/N=C/C=C\c1ccccc1[N+](=O)[O-])c1cc(-c2ccc3ccccc3c2)n[nH]1	5.4	4.7*	1.0	-35.3	23.7	1
CC(Sc1nncs1)C(=O)Nc1ccc(Cl)cn1 (centres undefined)	95.2	89.3	-2.9	-7.8	-9.8	1
O=C(N/N=C/C=C/c1ccccc1[N+](=O)[O-])c1cccnc1	nt	nt	-6.8	2.0	6.0	1.1
Cc1cc(C(=O)CN2C(=O)NC3(CCCCC3)C2=O)c(C)n1-c1ccc2c(c1)OCO2	74.6	80.1	1.5	-6.5	-2.1	1
COc1cc2cc(CN(Cc3cccs3)C(=S)Nc3cccc(C)c3)c(=O)[nH]c2cc1OC	79.1	94.8	-1.6	-18.1	88.1*	1
O=C(O)c1ccc(NC(=S)Nc2ccccc2)cc1	92.8	85.0	-3.1	2.4	91.2*	1
CCOc1ccccc1CN1CCN(C2CCSCC2)CC1CCO (centres undefined)	nt	nt	-6.2	-13.5	3.0	1.1
O=C(NC1CCCC1)c1cnn2c(C(F)(F)F)cc(-c3ccc4c(c3)OCO4)nc12	7.4	11.2	-7.0	-12.9	1.8	1.1
CC(C)(C)c1cc(C(c2cccnc2)N2CCN(CCO)CC2)cc(C(C)(C)C)c1O (centres undefined)	1.7*	1.7*	-4.4	-7.5	100.2*	1
CCc1ccccc1NC(=O)c1ccc([N+](=O)[O-])s1	nt	nt	-7.9	-12.7	99.9*	1.1
Cc1ccc(CNCc2cccnc2)s1	nt	nt	-4.7	-10.7	66.1*	1
COc1ccc(C(C[N+](=O)[O-])c2c(-c3ccccc3)cc3ccccn23)cc1OC (centres undefined)	48.6	40.6	-6.0	-14.2	99.9*	1.1
O=C(CSCc1ccccc1Cl)N1CCN(c2ccccn2)CC1	96.8	105.8	-3.4	-21.2	60.2*	1
O=C(NCCc1cnn(-c2ccccc2)c1)c1cc(COc2c(F)cccc2F)on1	nt	nt	-9.7	-13.2	-3.9	1.1
CC(C)c1ccccc1NC(=O)CCc1nc2ccccc2s1	93.3	89.2	1.3	-7.2	-0.2	1
CC1(C)CC(N2CCCC2)=CC(=[N+]2CCCCCC2)C1	nt	nt	-6.0	-0.7	100.5*	1.1
COC(=O)c1ccc(NC(=O)Cc2ccc(C)cc2)cc1	83.4	92.1	-12.1	-5.1	64.6*	1.1
C/C(=N/NC(=O)C(O)(c1ccccc1)c1ccccc1)c1ccc([N+](=O)[O-])o1	nt	nt	0.4	-5.9	96.2*	1
